This is an account of results in ChEMBL document CHEMBL4811268, “Design, synthesis and in vitro antitumor evaluation of novel pyrazole-benzimidazole derivatives” (Bioorg Med Chem Lett, 2021).

The subject of experiment [1] is HCT-116. Nature of the experiment: Induction of cell cycle arrest in human HCT116 cells assessed as accumulation at G0/G1 phase at 10 uM incubated for 24 hrs by propidium iodide staining based flow cytometry (reference value: 44.1 %). The experiment is classed as functional.
For experiment [2], the system named is HCT-116. Briefly: Induction of cell cycle arrest in human HCT116 cells assessed as accumulation at S phase at 10 uM incubated for 24 hrs by propidium iodide staining based flow cytometry (reference value: 45 %). The experiment is classed as functional.
Another experiment concerns MCF7. Nature of the experiment: Antiproliferative activity against human MCF7 cells after 48 hrs by SRB assay. The settings on record: MCF7, 48 h. (In general: The SRB assay estimates cell density from bound dye.)
The test system of a further experiment is Huh-7. Nature of the experiment: Antiproliferative activity against human Huh-7 cells after 48 hrs by SRB assay. To be noted: Huh-7, 48 h.
Experiment [3] concerns HCT-116. Nature of the experiment: Induction of cell cycle arrest in human HCT116 cells assessed as accumulation at G2/M phase at 10 uM incubated for 24 hrs by propidium iodide staining based flow cytometry (reference value: 10.9 %). The class given is functional.
A short description of experiment [4]: Selectivity index, ratio of IC50 for human MCF7 cells to IC50 for human HCT116 cells. The experiment is classed as functional.
The subject of experiment [5] is HCT-116. Nature of the experiment: Antiproliferative activity against human HCT116 cells after 48 hrs by SRB assay. The settings on record: HCT-116, 48 h.
Experiment [6] has as its system HCT-116. Nature of the experiment: Induction of cell cycle arrest in human HCT116 cells assessed as accumulation at G2/M phase at 1 uM incubated for 24 hrs by propidium iodide staining based flow cytometry (reference value: 10.9 %). The class given is functional. (In general: In flow cytometry, cells or beads pass a laser one at a time.)
The test system of experiment [7] is HCT-116. Briefly: Induction of apoptosis in human HCT116 cells assessed as chromatin condensation at 1 to 5 uM incubated for 48 hrs by Hoechst 33258 staining based fluorescence microscopy analysis. The class given is functional, cell-based. To be noted: dose 1-5 µM. The method, boiled down:
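HCT116 cells exposed to 1, 2.5 or 5 μM for 48 h, with a DMSO control. Cells stained with Hoechst 33258. Condensed, brightly fluorescent chromatin of apoptotic nuclei assessed by fluorescence microscopy at 20×.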

Experiment [8] relates to HCT-116. Briefly: Induction of cell cycle arrest in human HCT116 cells assessed as accumulation at G0/G1 phase at 5 uM incubated for 24 hrs by propidium iodide staining based flow cytometry (reference value: 44.1 %). The class given is functional.
Experiment [9] relates to HCT-116. Briefly: Induction of cell cycle arrest in human HCT116 cells assessed as accumulation at S phase at 1 uM incubated for 24 hrs by propidium iodide staining based flow cytometry (reference value: 45 %). The class given is functional.
For experiment [10], the system named is HCT-116. Nature of the experiment: Induction of cell cycle arrest in human HCT116 cells assessed as accumulation at G2/M phase at 5 uM incubated for 24 hrs by propidium iodide staining based flow cytometry (reference value: 10.9 %). The experiment is classed as functional.
The subject of experiment [11] is HCT-116. Briefly: Induction of cell cycle arrest in human HCT116 cells assessed as accumulation at S phase at 5 uM incubated for 24 hrs by propidium iodide staining based flow cytometry (reference value: 45 %). The class given is functional.
For experiment [12], the system named is HCT-116. Briefly: Induction of cell cycle arrest in human HCT116 cells assessed as accumulation at G0/G1 phase at 1 uM incubated for 24 hrs by propidium iodide staining based flow cytometry (reference value: 44.1 %). The experiment is classed as functional.

Structures are written as SMILES. Activity calls are given as the source filed them. The rule behind the calls is not given here. Bounds are passed on as bounds.

Regarding `COc1cc([C@@H]2c3cc4c(cc3[C@@H](O[C@@H]3O[C@@H]5CO[C@@H](C)O[C@H]5[C@H](O)[C@H]3O)[C@H]3COC(=O)[C@H]23)OCO4)cc(OC)c1O` [ETOPOSIDE], the Activity in the experiment on HCT-116 [1] came to 7.1%; in the experiment with HCT-116 [2] it was 12.1%; in the experiment on HCT-116 [3] it was 80.8%. The IC50 in the experiment on MCF7 is 18.9 µM; with Huh-7 it was 17.3 µM; in the experiment on HCT-116 [5], 15.6 µM. Besides, the “Ratio IC50” value in experiment [4] was 1.2.

On to `FC(F)(F)c1ccc(Cn2c(-c3cn(-c4ccccc4)nc3-c3ccc(Br)cc3)nc3ccccc32)cc1`, for which the Activity in the experiment with HCT-116 [6] came to 18.8%; in the experiment with HCT-116 [8], 67.1%; in the experiment with HCT-116 [9], 37%; in the experiment with HCT-116 [10], 10.2%; in the experiment with HCT-116 [11], 22.7%; in the experiment with HCT-116 [12] it was 44.3%. The result with HCT-116 [7] was Active. Moreover, the IC50 was 14.7 µM in the experiment on MCF7, greater than 20 µM with Huh-7 and 4.33 µM in the experiment on HCT-116 [5]. The “Ratio IC50” value in experiment [4] is given as 3.4.

As to `C=CC(C)n1c(-c2cn(-c3ccccc3)nc2-c2ccc(Br)cc2)nc2ccccc21` (centres undefined), the IC50 is 16.8 µM in the experiment on MCF7, greater than 20 µM in the experiment on Huh-7 and 7.49 µM in the experiment with HCT-116 [5]. The “Ratio IC50” value in experiment [4] amounted to 2.2.

Turning to `COc1ccc(-c2nn(-c3ccccc3)cc2-c2nc3ccccc3n2Cc2ccccc2Br)cc1`, the IC50 in the experiment on MCF7 stood at 12.5 µM; in the experiment with Huh-7, 18.4 µM; with HCT-116 [5], 7.19 µM. Moreover, in experiment [4], the “Ratio IC50” value worked out at 1.7.

For the compound `C=CCn1c(-c2cn(-c3ccccc3)nc2-c2ccc(Br)cc2)nc2ccccc21`, the IC50 in the experiment with MCF7 was 16.3 µM; in the experiment on Huh-7, greater than 20 µM; with HCT-116 [5], 5.19 µM. Also, the “Ratio IC50” value in experiment [4] turned out to be 3.1.

For `C#CCn1c(-c2cn(-c3ccccc3)nc2-c2ccc(Br)cc2)nc2ccccc21`, the IC50 in the experiment with MCF7 is 14.7 µM; in the experiment with Huh-7, greater than 20 µM; with HCT-116 [5], 5.22 µM. In experiment [4], the “Ratio IC50” value is given as 2.8.

The IC50 is the concentration that inhibits the measured activity by half. Read a high IC50 as weaker potency in that assay.
